# Assay results taken from ChEMBL document CHEMBL4330087, “Synthesis, antimicrobial activity, attenuation of aminoglycoside resistance in MRSA, and ribosomal A-site binding of pyrene-neomycin conjugates” (Eur J Med Chem, 2019).
# Activity calls are given as the source filed them. The rule behind the calls is not given here.
# What was measured:
# [1] = test system: Staphylococcus aureus; assay: Antibacterial activity against NEO-sensitive Staphylococcus aureus harboring NorA mutant after 15 to 20 hrs by CLSI protocol based microdilution assay; format: functional
# In short: (§1)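 CLSI broth microdilution on exponential-phase bacteria at ~3×10^5 cells/mL in cation-adjusted Mueller-Hinton broth. Serial 2-fold dilutions gave final concentrations of 50 to 0.78 μM; compound stocks were 10× in 10% DMSO. Incubated at 37 °C for 15-20 h, growth read at A595. Percent inhibition averaged over triplicates; MIC in μM.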
# [2] = test system: Staphylococcus epidermidis; assay: Antibacterial activity against NEO-sensitive Staphylococcus epidermidis 12384 after 15 to 20 hrs by CLSI protocol based microdilution assay; format: functional; in short: as §1
# [3] = test system: Staphylococcus aureus; assay: Antibacterial activity against methicillin-resistant Staphylococcus aureus A960649 after 15 to 20 hrs by CLSI protocol based microdilution assay; format: functional; in short: as §1
# [4] = test system: Staphylococcus aureus; assay: Antibacterial activity against methicillin-resistant Staphylococcus aureus SU-5 after 15 to 20 hrs by CLSI protocol based microdilution assay; format: functional; in short: as §1
# [5] = test system: Staphylococcus aureus; assay: Antibacterial activity against methicillin-resistant Staphylococcus aureus M0602 after 15 to 20 hrs by CLSI protocol based microdilution assay; format: functional; in short: as §1
# [6] = test system: Streptococcus pyogenes; assay: Antibacterial activity against NEO-resistant Streptococcus pyogenes C203 after 15 to 20 hrs by CLSI protocol based microdilution assay; format: functional; in short: as §1
# [7] = test system: Bacillus anthracis; assay: Antibacterial activity against NEO-sensitive Bacillus anthracis BA852 after 15 to 20 hrs by CLSI protocol based microdilution assay; format: functional; in short: as §1
# [8] = test system: Mycolicibacterium smegmatis; assay: Antibacterial activity against NEO-sensitive Mycobacterium smegmatis after 15 to 20 hrs by CLSI protocol based microdilution assay; format: functional; in short: as §1
# [9] = test system: Escherichia coli; assay: Antibacterial activity against NEO-sensitive Escherichia coli ATCC 25922 after 15 to 20 hrs by CLSI protocol based microdilution assay; format: functional; in short: as §1
# [10] = test system: Escherichia coli; assay: Antibacterial activity against NEO-sensitive Escherichia coli harboring TolC mutant after 15 to 20 hrs by CLSI protocol based microdilution assay; format: functional; in short: as §1
# [11] = test system: Escherichia coli; assay: Antibacterial activity against multidrug-resistant Escherichia coli H4H after 15 to 20 hrs by CLSI protocol based microdilution assay; format: functional; in short: as §1
# [12] = test system: Streptococcus pyogenes; assay: Antibacterial activity against NEO-resistant Streptococcus pyogenes C203 at 6.25 uM after 15 to 20 hrs by CLSI protocol based microdilution assay relative to control; format: functional
# In short: (§2)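 Exponential-phase cultures were exposed to 6.25 μM compound in duplicate with neomycin as reference, at 37 °C in a humidified incubator for 15-20 h. Broth and culture controls received sterile water with 1% DMSO. Percent growth inhibition was calculated against the growth and background controls.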
# [13] = test system: Mycolicibacterium smegmatis; assay: Antibacterial activity against NEO-sensitive Mycobacterium smegmatis at 6.25 uM after 15 to 20 hrs by CLSI protocol based microdilution assay relative to control; format: functional
# In short: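 Single-concentration screen at 6.25 μM against exponential-phase cultures, in duplicate, with NEO as reference. Enterococcus was grown in BHI broth, M. smegmatis in TS broth with 0.05% Tween 80, and all other strains in TS broth. The 1% DMSO water vehicle was added to broth (background) and culture (growth control). Incubation was 37 °C, humidified, 15-20 h. Result is percent growth inhibition.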
# [14] = test system: Staphylococcus aureus; assay: Antibacterial activity against NEO-sensitive Staphylococcus aureus C2 after 15 to 20 hrs by CLSI protocol based microdilution assay; format: functional
# In short: (§3)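 CLSI broth microdilution MIC in triplicate on exponential-phase cells, ~3×10^5 cells per mL in cation-adjusted Mueller-Hinton broth. Compound was added from 10× stocks in 10% DMSO as serial 2-fold dilutions, final 50 to 0.78 μM. Plates were incubated at 37 °C, humidified, 15-20 h. Growth was read as absorbance at 595 nm, and percent inhibition was averaged over triplicates.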
# [15] = test system: Staphylococcus aureus; assay: Antibacterial activity against NEO-sensitive Staphylococcus aureus C1 after 15 to 20 hrs by CLSI protocol based microdilution assay; format: functional; in short: as §3
# [16] = test system: Staphylococcus aureus; assay: Antibacterial activity against NEO-sensitive Staphylococcus aureus NRS77 after 15 to 20 hrs by CLSI protocol based microdilution assay; format: functional; in short: as §3
# [17] = test system: Ribosomal RNA A-site; assay: Binding affinity to rRNA-A site in Escherichia coli S30 extract assessed as inhibition of protein translation after 20 mins; format: nucleic-acid assay
# [18] = test system: Ribosomal RNA A-site; assay: Binding affinity to rRNA-A site in human MDA-MB-231 cells assessed as inhibition of protein translation; format: cell-based
# [19] = Toxicity in Caenorhabditis elegans infected with methicillin-resistant Staphylococcus aureus assessed as effect on nematode larvae viability by measuring decrease in formazan production at 6.25 to 50 uM after 24 hrs by MTT assay relative to control
# [20] = Toxicity in Caenorhabditis elegans infected with methicillin-resistant Staphylococcus aureus assessed as effect on nematode larvae viability by measuring decrease in formazan production at 3.13 to 1.56 uM after 24 hrs by MTT assay
# [21] = test system: Staphylococcus aureus; assay: Antibacterial activity against NEO-sensitive Staphylococcus aureus 25923 after 15 to 20 hrs by CLSI protocol based microdilution assay; format: functional; in short: as §1
# [22] = test system: Staphylococcus aureus; assay: Antibacterial activity against methicillin-resistant Staphylococcus aureus 33591 after 15 to 20 hrs by CLSI protocol based microdilution assay; format: functional; in short: as §1
# [23] = test system: Escherichia coli; assay: Antibacterial activity against multidrug-resistant Escherichia coli H4H at 6.25 uM after 15 to 20 hrs by CLSI protocol based microdilution assay relative to control; format: functional; in short: as §2
# [24] = test system: Escherichia coli; assay: Antibacterial activity against Escherichia coli O157:H7 at 6.25 uM after 15 to 20 hrs by CLSI protocol based microdilution assay relative to control; format: functional; in short: as §2
# [25] = test system: Staphylococcus aureus; assay: Antibacterial activity against NEO-sensitive Staphylococcus aureus 6538 after 15 to 20 hrs by CLSI protocol based microdilution assay; format: functional; in short: as §3
SMILES,MIC [1],MIC [2],MIC [3],MIC [4],MIC [5],MIC [6],MIC [7],MIC [8],MIC [9],MIC [10],MIC [11],Activity [12],Activity [13],MIC [14],MIC [15],MIC [16],IC50 [17],IC50 [18],Activity [23],Activity [24],also measured
NC[C@@H]1O[C@H](O[C@H]2[C@@H](O)[C@H](O[C@@H]3[C@@H](O)[C@H](N)C[C@H](N)[C@H]3O[C@H]3O[C@H](CN)[C@@H](O)[C@H](O)[C@H]3N)O[C@@H]2CSCCNC(=O)Cc2ccc3ccc4cccc5ccc2c3c45)[C@H](N)[C@@H](O)[C@@H]1O,6.25 to 12.5 µM,6.25 µM,12.5 µM,25 µM,25 µM,inactive,6.25 µM,6.25 µM,> 25 µM,6.25 µM,> 25 µM,inactive,43%,12.5 µM,12.5 µM,3.2 µM,269 nM,269 nM,–,–,Activity [19]: 50 to 75%; Activity [20]: Non-Toxic
NC[C@@H]1O[C@H](O[C@H]2[C@@H](O)[C@H](O[C@@H]3[C@@H](O)[C@H](N)C[C@H](N)[C@H]3O[C@H]3O[C@H](CN)[C@@H](O)[C@H](O)[C@H]3N)O[C@@H]2CNC(=O)CCCc2ccc3ccc4cccc5ccc2c3c45)[C@H](N)[C@@H](O)[C@@H]1O,12.5 µM,12.5 µM,12.5 µM,25 µM,25 µM,25 µM,12.5 µM,12.5 µM,> 25 µM,12.5 µM,> 25 µM,23%,38%,–,–,–,–,–,0%,0%,MIC [21]: 12.5 µM; MIC [22]: 12.5 µM
NC[C@@H]1O[C@H](O[C@H]2[C@@H](O)[C@H](O[C@@H]3[C@@H](O)[C@H](N)C[C@H](N)[C@H]3O[C@H]3O[C@H](CN)[C@@H](O)[C@H](O)[C@H]3N)O[C@@H]2CSCCNC(=S)NCCCCCCNC(=O)CCCc2ccc3ccc4cccc5ccc2c3c45)[C@H](N)[C@@H](O)[C@@H]1O,6.25 µM,3.13 µM,25 µM,50 µM,25 to 50 µM,inactive,3.13 µM,6.25 µM,> 25 µM,1.56 to 3.13 µM,> 25 µM,inactive,61%,–,–,–,213 nM,213 nM,5 - 30%,0%,MIC [21]: 6.25 µM; MIC [22]: 25 µM
NC[C@@H]1O[C@H](O[C@H]2[C@@H](O)[C@H](O[C@@H]3[C@@H](O)[C@H](N)C[C@H](N)[C@H]3O[C@H]3O[C@H](CN)[C@@H](O)[C@H](O)[C@H]3N)O[C@@H]2CSCCNC(=O)CCCc2ccc3ccc4cccc5ccc2c3c45)[C@H](N)[C@@H](O)[C@@H]1O,6.25 to 12.5 µM,6.25 µM,12.5 µM,25 µM,25 µM,50 µM,6.25 µM,6.25 µM,> 25 µM,6.25 µM,> 25 µM,20%,41%,–,–,–,927 nM,927 nM,<=30%,3%,MIC [21]: 12.5 µM; MIC [22]: 12.5 µM
NC[C@@H]1O[C@H](O[C@H]2[C@@H](O)[C@H](O[C@@H]3[C@@H](O)[C@H](N)C[C@H](N)[C@H]3O[C@H]3O[C@H](CN)[C@@H](O)[C@H](O)[C@H]3N)O[C@@H]2CNC(=O)Cc2ccc3ccc4cccc5ccc2c3c45)[C@H](N)[C@@H](O)[C@@H]1O,–,–,–,–,–,–,–,–,–,–,–,inactive,38%,> 25 µM,> 25 µM,> 25 µM,1280 nM,1200 to 1280 nM,inactive,0%,MIC [25]: > 25 µM
NC[C@@H]1O[C@H](O[C@H]2[C@@H](O)[C@H](O[C@@H]3[C@@H](O)[C@H](N)C[C@H](N)[C@H]3O[C@H]3O[C@H](CN)[C@@H](O)[C@H](O)[C@H]3N)O[C@@H]2CSCCNC(=O)CCc2ccc3ccc4cccc5ccc2c3c45)[C@H](N)[C@@H](O)[C@@H]1O,–,–,–,–,–,–,–,–,–,–,–,35%,29%,12.5 µM,25 µM,6.3 µM,–,–,inactive,–,MIC [25]: 12.5 µM; Activity [19]: 50 to 75%; Activity [20]: Non-Toxic
